Measurements taken from the EternaBench riboswitch data.

Test system: MS2 coat protein
Test: apparent Kd, MS2 coat protein; higher = weaker binding; RNA-MaP array; FMN 200 µM where present
Method in brief: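 Stalled E. coli RNA polymerase transcribed each design on Illumina sequencing-chip clusters. The clusters were titrated with SNAP-549-labelled MS2 coat protein, starting at 0.7 or 1.5 nM and doubling up to 3 µM, first without ligand and then with constant ligand, in 100 mM Tris-HCl pH 7.5, 80 mM KCl, 4 mM MgCl2, BSA, DTT, yeast tRNA and Tween-20. Green signal was normalised to red-channel RNA signal and to the control-cluster median Fmax. The apparent Kd is the median of filtered binding-curve fits made for each cluster.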

[1] = designed as: OFF switch for flavin mononucleotide, no ligand
[2] = ligand present: flavin mononucleotide, designed as: OFF switch for flavin mononucleotide
[3] = designed as: ON switch for flavin mononucleotide, no ligand
[4] = ligand present: flavin mononucleotide, designed as: ON switch for flavin mononucleotide

| Sequence | apparent Kd [1] | apparent Kd [2] | apparent Kd [3] | apparent Kd [4] |
| --- | --- | --- | --- | --- |
| GUGUACAGAGGAUAUACAUAAGCUAGGAAACUAGCUACUUCACAUGAGGAUCACCCAUGUAGAAGGCUGUACAC | 16.1 nM | 16.3 nM |  |  |
| UUUAUUUUUAGAGGAUAUAUUGUGUGUGAGAGAAUAGAAGGCUAAACAUACAUGAACAUGAGGAUCACCCAUGUCACCCAUGUU |  |  | 78.2 nM | 54.9 nM |
| UCGAGGUCAGGAUAUACAUGAGGAUCACCCAUGUUGAGAGAAGGUAGGAAAAGAGUAGGUAGAAGGGACGAGAG | 33.7 nM | 33.8 nM |  |  |
| UGUCGGAGCAGAGGAUAUUACAUGAGGAUCACCCAUGUAUGAACCAAUAGCUGGAAACAGCAAUGUAAGAAGGCUGCACCGACA | 12.6 nM | 178 nM |  |  |
| CGUCCGUGGGUAGUGAUCGUACAUGAGGAUCACCCAUGUGAGAAGGAUAUGCAUGCACGUGGACAGCAGAAGGUCUCACAACAA | 238 nM | 101 nM |  |  |
| AAUACGUCAGGAUAUCUGAUGUCUAACUUCGGUUAGACAUCAGAGAAGGGACAUGAGGAUCACCCAUGUAUAAA | 51.1 nM | 44.9 nM |  |  |
| GCUUGAGCUGUGAGGAUAUGAGUUCGGAAAUGAGCUUAGAAGGCACAUGAGGAUCACCCAUGUAAGGUUCGAGU | 38 nM | 17.7 nM |  |  |
| ACGUGUAAUACAGGAUAUGUAUUGGAUUAAUCAACCAGUUAUUAAGUAACGACAGAAGGGUAUACAUGAGGAUCACCCAUGUUA | 24.2 nM | 20.2 nM |  |  |
| GGUGUACAUGAGGAUCACCCAUGUCGUACGACAUGAGGAUAUGUACAGACUUCGGUCUGUACAGAAGGCAUGUGUC |  |  | 249 nM | 26.4 nM |
| UGGUACAUGGGAGGAUAUGGGUUGAUAACAUGAGGAUCACCCAUGUUAAAUAUGCCUAGUGGCAACUAGAAGGCCCAUGUACCU |  |  | 317 nM | 51 nM |
| GUGCGUGGCUAGGAUAUUGUGGAGUUUUGUCAGCGAGAAGGAGCCACAUGAGGAUCACCCAUGUGGUGUUGCUC |  | 67.5 nM |  |  |
| GGAUAGGACAGAGGAUAUACAGAUAGGAUCUACUAUCAAACAGUCCUUACAUGAGGAUCACCCAUGUAGAAGGCUGUCCUAUCG | 19.4 nM | 87.4 nM |  |  |
| GAGGAACAUGAGGAUCACCCAUGUGAGGAUAUGCAUAGUGAGCUAGUAGACGUUUAUUGCAGAAGGUACACUGA | 31.4 nM | 23.6 nM |  |  |
| UCGCGGGAGCAGAAGGGAUAGGCCUAUUGUCGUGGAGUCUACACUUAACAUGAGGAUCACCCAUGUCAGGAUAUGCCCACGCGA | 8.8 nM | 10.6 nM |  |  |
| AAAGCACGAGGAUAUACAUGAGGAUCACCCAUGUAUAACCAACAUAGGUGAUCCUCAUGUAGAAGGCGUGCAAA | 18.6 nM | 18.4 nM |  |  |
| ACUUGCUUGCAGAAGGGUGACAUGAGGAUCACCCAUGUAGCGGGCCGGCUUAAAGUCAGCGCGCCACAGGAUAUGCAGGCCUCG |  |  | 14.2 nM | 35.1 nM |
| UCGGCGCGAGGAUAUGCGGCUCCUGCUUCGGGCCGGAGCGUACAUGAGGAUCACCCAUGUAGAAGGCGCGCCGC | 12 nM | 13.9 nM |  |  |
| GCGUAUUAGGUGUAGCUAGACAUUCAAGAAGGGUGAAGAACAUGAGGAUCACCCAUGUAGUUGGUACAGGAUAUUGAUUUACGC |  |  | 897 nM | 176 nM |
| AUACUCAUGUAAGGAUAUGCAGCCGUUUCGGCUGCAGAAGGUACUAUAAUACAUGAGGAUCACCCAUGUCUUUUUAAUUUAGAC |  |  | 153 nM | 39.9 nM |
| AGGAUGUUAGGAUAUCGAAGGUUGUGGCAGGCGGGAAUUUGCGAGAAGGAACAUGAGGAUCACCCAUGUGAAAU | 22.9 nM | 22.2 nM |  |  |
| GUGAUACAUGAGGAUCACCCAUGUCACCUCACACGAGGAUAUCUGUGCAGUACUCAGUACGGAGAAGGCGUGGAAA |  |  | 96.7 nM | 26.4 nM |

| Sequence | apparent Kd [1] | apparent Kd [2] | apparent Kd [3] | apparent Kd [4] |
| --- | --- | --- | --- | --- |
| GCACUGGAUGUAGGAUAUCAGGACGAUAAGUCCUGAGAAGGACAUGAGGAUCACCCAUGUAAAACUUCACCAGUGCAUAAUAUA | 13.3 nM | 15.9 nM |  |  |
| GCCAUCGCAUGAGGAUAUGGUCAGCUUUGCUGACCAGAAGGCAUGUCAAUAGACAUGAGGAUCACCCAUGUAGUUAAGAUGGCA |  |  | 797 nM | 54 nM |
| GAAAGGGCAGGAUAUGCAGAGAGAGAGAGAGAGAGAAAAAAACAUGAGGAUCACCCAUGUAGAAGGGCCGAAAG | 34.8 nM | 39.1 nM |  |  |
| AAUUUACAGCUAGGAUAUACAUGAGGAUCACCCAUGUAAUGAUCGGAUCUUAUGAUCGUAUCAGUGUAGAAGGAGCAAAUAAGA | 12.3 nM | 21.3 nM |  |  |
| CGCCUCAGUUCAGGAUAUGUAUGGGUCUAACGAACAGAAGGGAACAUGAGGAUCACCCAUGUAAAUAGGGCCAAAGGCUUGAUA | 35.8 nM | 208 nM |  |  |
| AAUAAACUCACAGGAUAUAGCAUAGGUCGCGUGUACUUACAGGCGACUAUGCUAGAAGGGUGACCACAUGAGGAUCACCCAUGU |  |  | 887 nM | 188 nM |
| CGGUAGGGAGGAUAUCCAAUAUAUGACAUGAGGAUCACCCAUGUUUCCACUCGUACCUCCGGAGAAGGCCCAUCCC | 19.7 nM | 20.4 nM |  |  |
| UGCAUGUAAGGAUAUGCAACCGGCGCUCAUUCGCCGGUCAAGCAGAAGGUACAUGAGGAUCACCCAUGUGUCCG | 31.3 nM | 139 nM |  |  |
| UGUUGUAGUACAGGAUAUGCGGUGGAUUCGGACAUGAGGAUCACCCAUGUGCCUUUAUAACGUCUGCAGAAGGGUGAAAGAACG |  |  | 500 nM | 130 nM |
| UGUAUGGACAGAGGAUAUACAGAUAGGAUCUACUAUCAAACAAUCCUCACAUGAGGAUCACCCAUGUAGAAGGCUGUCCAUACU | 105 nM | 809 nM |  |  |
| AUCAUGUAAGGAUAUCUUAUAUGGAUCUUCGGAUCAAGUUAAGAGAAGGUACAUGAGGAUCACCCAUGUAUAAC | 23.2 nM | 35.8 nM |  |  |
| GCCAUCGCAUGAGGAUAUGCUCCGGUUUCCGGAGCAGAAGGUAUGUCAUAUGACAUGAGGAUCACCCAUGUAGUUAAGAUGGCA |  |  | 571 nM | 54.7 nM |
| GGGUACAUCGGAGGAUAUCAUGUAAAUACAUGAGGAUCACCCAUGUCGAUGGUGACAUCGGAGAUUGAGAAGGCCGAUGUACCG |  |  | 245 nM | 9.37 nM |
| UUUUAACAUGAGGAUCACCCAUGUGAGGAUAUCGAAAUUUAUAUUAAUAUUUUUAAUACGAGAAGGCACAUUUU | 47.2 nM | 73.6 nM |  |  |
| AAUAUGAGCUGGAAUAACCUAGAAACAUGAGGAUCACCCAUGUAGGAUAUCAGCACGAUAAGUGCUGAGAAGGACAACCAGCUC | 14.3 nM | 15.2 nM |  |  |
| GUCGGAAACGACAAACGUAGCAUACGAGAAGGCUGAUCCGCGACAUGAGGAUCACCCAUGUAGUUAGAGGAUAUUGGAUGCUAC |  |  | 81.7 nM | 17.3 nM |
| AGUAAGAUGCAGAAGGUGUCAGCGAGAGCUGCACAUGAGGAUCACCCAUGUUGUCGGUGACGACACAAGGAUAUGCAUCUUACA |  |  | 31.4 nM | 12.8 nM |
| ACAUGCAUAGCGAUAUGAUCGAGAGAUCAUGUCGCUAAAAUUAGAAGGACAUGAGGAUCACCCAUGUAGGAUAUGGGAGCAUGA |  |  | 39.9 nM | 10.3 nM |
| CCAGAGAUAUGAGGAUAUCGAGUGGAUAACACUCGAGAAGGCAUGUGAAAACAUGAGGAUCACCCAUGUAUGAUCUACUCUGGA |  |  | 50.6 nM | 23.8 nM |
| CCAGACGUAGGAUAUACAUUUGGGUAAUCCCGCGGAAAGAUACAUGAGGAUCACCCAUGUAGAAGGGCGGUAAA | 31.1 nM | 21.1 nM |  |  |
| GGUACCAUCACAGGAUAUGCUUUCCUUUGGGAAGCAGAAGGGUGUAACAUGAGGAUCACCCAUGUGGUGCCAGGGCGUGGGCCC |  |  | 212 nM | 19.2 nM |
